The source made the active and inactive calls. The calls are words filed in the database; no cut-off is given here.
Columns and labels:
[1] = system: Mammalian orthoreovirus 1; test: Antiviral activity against Reovirus-1 infected in african green monkey Vero cells assessed as inhibition of viral plaque formation at 250 uM; format: functional, organism-based
Outline: (§1)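 Confluent host cell monolayers were inoculated with 100 CCID50 of virus in the presence of test compound at serial dilutions (250, 50, 10, … μM). Viral cytopathicity was scored once it reached completion in untreated virus-infected controls.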

Human alphaherpesvirus 3 [2] = test: Antiviral activity against thymidine kinase-deficient Varicella Zoster virus 07/1 infected in human HEL cells assessed as inhibition of viral plaque formation at 250 uM; format: functional, organism-based
MDCK = test: Cytotoxicity against MDCK cells assessed as change in cell morphology up to 100 uM; format: cell-based, Canis lupus familiaris; conditions: dog
Outline: (§2)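 Uninfected host-cell cultures were examined under the microscope. MCC was taken as the lowest compound concentration producing a detectable alteration of normal cell morphology, assessed at concentrations up to 100 μM.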

HEL [3] = test: Cytotoxicity against human HEL cells 3 days by coulter counting; format: functional; conditions: 72 h
Outline: (§3)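 Cells were suspended at 300,000–500,000 cells/mL and added 1:1 to compound dilutions. Incubation was at 37 °C, 2 days for L1210 and 3 days for CEM, HeLa and HEL. Cells were counted with a Coulter counter. CC50 is the concentration inhibiting cell proliferation by 50%.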

Feline coronavirus = test: Antiviral activity against Feline coronavirus infected in CrFK cells assessed as inhibition of viral plaque formation at 250 uM; format: functional, organism-based; outline: as §1
Vaccinia virus = test: Antiviral activity against Vaccinia virus infected in human HEL cells assessed as inhibition of viral plaque formation at 250 uM; format: functional, organism-based; conditions: Orthopoxvirus vaccinia; outline: as §1
Vero = test: Cytotoxicity against african green monkey Vero cells assessed as change in cell morphology up to 100 uM; format: cell-based; conditions: chlorocebus sabaeus; outline: as §2
[4] = Cytotoxicity against CRFK cells assessed as change in cell morphology up to 100 uM; format: cell-based, Felis catus; conditions: cat; outline: as §2
Human alphaherpesvirus 3 [5] = test: Antiviral activity against thymidine kinase-positive Varicella Zoster virus Oka infected in human HEL cells assessed as inhibition of viral plaque formation at 250 uM; format: functional, cell-based; conditions: strain Oka vaccine
Human alphaherpesvirus 1 [6] = test: Antiviral activity against thymidine kinase-deficient acv-resistant Herpes simplex virus 1 KOS infected in human HEL cells assessed as inhibition of viral plaque formation at 250 uM; format: functional, organism-based
Felid alphaherpesvirus 1 = test: Antiviral activity against Felid herpesvirus 1 infected in CrFK cells assessed as inhibition of viral plaque formation at 250 uM; format: functional, organism-based; outline: as §1
Human respirovirus 3 = test: Antiviral activity against Parainfluenza-3 virus infected in african green monkey Vero cells assessed as inhibition of viral plaque formation at 250 uM; format: functional, organism-based; outline: as §1
Coxsackievirus B4 [7] = test: Antiviral activity against Coxsackievirus B4 infected in african green monkey Vero cells assessed as inhibition of viral plaque formation at 250 uM; format: functional, organism-based; outline: as §1
Human betaherpesvirus 5 [8] = test: Antiviral activity against Human cytomegalovirus Davis infected in human HEL cells assessed as inhibition of viral plaque formation at 250 uM; format: functional, organism-based
CCRF-CEM = test: Cytotoxicity against human CEM cells 3 days by coulter counting; format: functional; conditions: 72 h; outline: as §3
[9] = system: Human immunodeficiency virus 2; test: Antiviral activity against Human immunodeficiency virus 2 infected in human CEM cells assessed as inhibition of virus-induced giant cell formation after 4 days by microscopic analysis; format: functional, organism-based; conditions: CCRF-CEM
Outline: (§4)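 CEM cells at about 3 × 10⁵ cells/cm³ were infected with 100 CCID50/mL of HIV-1(IIIB) or HIV-2(ROD), then seeded into wells holding test compound dilutions. After 4 days at 37 °C, virus-induced giant cell formation was scored microscopically.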

HeLa [10] = test: Cytotoxicity against human HeLa cells 3 days by coulter counting; format: functional; conditions: 72 h; outline: as §3
[11] = system: Respiratory syncytial virus; test: Antiviral activity against Respiratory syncytial virus infected in human HeLa cells assessed as inhibition of viral plaque formation at 250 uM; format: functional, organism-based; outline: as §1
Sindbis virus = test: Antiviral activity against Sindbis virus infected in african green monkey Vero cells assessed as inhibition of viral plaque formation at 250 uM; format: functional, organism-based; outline: as §1
Punta Toro virus = test: Antiviral activity against Punta Toro virus infected in african green monkey Vero cells assessed as inhibition of viral plaque formation at 250 uM; format: functional, organism-based
L1210 = test: Cytotoxicity against mouse L1210 cells 2 days by coulter counting; format: functional; conditions: L1210, 48 h; outline: as §3
Human alphaherpesvirus 2 = test: Antiviral activity against Herpes simplex virus 2 G infected in human HEL cells assessed as inhibition of viral plaque formation at 250 uM; format: functional, organism-based; conditions: strain G
HEL [12] = test: Cytotoxicity against human HEL cells assessed as change in cell morphology up to 100 uM; format: cell-based; outline: as §2
[13] = system: Vesicular stomatitis virus; test: Antiviral activity against Vesicular stomatitis virus infected in human HEL cells assessed as inhibition of viral plaque formation at 250 uM; format: functional, organism-based; outline: as §1
Human betaherpesvirus 5 [14] = test: Antiviral activity against Human cytomegalovirus AD169 infected in human HEL cells assessed as inhibition of viral plaque formation at 250 uM; format: functional, organism-based
HeLa [15] = test: Cytotoxicity against human HeLa cells assessed as change in cell morphology up to 100 uM; format: cell-based; outline: as §2
Human alphaherpesvirus 1 [16] = test: Antiviral activity against Herpes simplex virus 1 KOS infected in human HEL cells assessed as inhibition of viral plaque formation at 250 uM; format: functional, organism-based; outline: as §1
Coxsackievirus B4 [17] = test: Antiviral activity against Coxsackievirus B4 infected in human HeLa cells assessed as inhibition of viral plaque formation at 250 uM; format: functional, organism-based; outline: as §1
[18] = system: Vesicular stomatitis virus; test: Antiviral activity against Vesicular stomatitis virus infected in human Hela cells assessed as inhibition of viral plaque formation at 250 uM; format: functional, organism-based
[19] = system: Human immunodeficiency virus 1; test: Antiviral activity against Human immunodeficiency virus 1 infected in human CEM cells assessed as inhibition of virus-induced giant cell formation after 4 days by microscopic analysis; format: functional, organism-based; conditions: CCRF-CEM; outline: as §4

Structure (SMILES)	Activity [1]	Activity (Human alphaherpesvirus 3 [2])	Activity (MDCK)	CC50 (HEL [3]) [µM]	Activity (Feline coronavirus)	Activity (Vaccinia virus)	Activity (Vero)	Activity [4]	Activity (Human alphaherpesvirus 3 [5])	Activity (Human alphaherpesvirus 1 [6])	Activity (Felid alphaherpesvirus 1)	Activity (Human respirovirus 3)	Activity (Coxsackievirus B4 [7])	Activity (Human betaherpesvirus 5 [8])	CC50 (CCRF-CEM) [µM]	Activity [9]	CC50 (HeLa [10]) [µM]	Activity [11]	Activity (Sindbis virus)	Activity (Punta Toro virus)	further results
CCOP(=O)(OCC)[C@@H]1C[C@H](n2cc(-c3ccccc3)nn2)ON1C (relative stereo)	inactive	inactive	Non-toxic	54	inactive	inactive	Non-toxic	Non-toxic	inactive	inactive	inactive	inactive	inactive	inactive	> 250	inactive	> 250	inactive	inactive	inactive	CC50 (L1210): 172 µM; Activity (Human alphaherpesvirus 2): inactive; Activity (HEL [12]): Non-toxic; Activity [13]: inactive; Activity (Human betaherpesvirus 5 [14]): inactive; Activity (HeLa [15]): Non-toxic; Activity (Human alphaherpesvirus 1 [16]): inactive; Activity (Coxsackievirus B4 [17]): inactive; Activity [18]: inactive; Activity [19]: inactive
CCOP(=O)(OCC)[C@@H]1C[C@H](n2cc(-c3cccc(F)c3)nn2)ON1C (relative stereo)	inactive	inactive	Non-toxic	43	inactive	inactive	Non-toxic	Non-toxic	inactive	inactive	inactive	inactive	inactive	inactive	> 250	inactive	212	inactive	inactive	inactive	CC50 (L1210): 104 µM; Activity (Human alphaherpesvirus 2): inactive; Activity (HEL [12]): Non-toxic; Activity [13]: inactive; Activity (Human betaherpesvirus 5 [14]): inactive; Activity (HeLa [15]): Non-toxic; Activity (Human alphaherpesvirus 1 [16]): inactive; Activity (Coxsackievirus B4 [17]): inactive; Activity [18]: inactive; Activity [19]: inactive
CCOP(=O)(OCC)[C@@H]1C[C@H](n2cc(-c3ccccn3)nn2)ON1C (relative stereo)	inactive	inactive	Non-toxic	78	inactive	inactive	Non-toxic	Non-toxic	inactive	inactive	inactive	inactive	inactive	inactive	> 250	inactive	> 250	inactive	inactive	inactive	CC50 (L1210): 206 µM; Activity (Human alphaherpesvirus 2): inactive; Activity (HEL [12]): Non-toxic; Activity [13]: inactive; Activity (Human betaherpesvirus 5 [14]): inactive; Activity (HeLa [15]): Non-toxic; Activity (Human alphaherpesvirus 1 [16]): inactive; Activity (Coxsackievirus B4 [17]): inactive; Activity [18]: inactive; Activity [19]: inactive
CCOP(=O)(OCC)[C@@H]1C[C@H](n2cc(-c3ccc(F)cc3F)nn2)ON1C (relative stereo)	inactive	inactive	Non-toxic	42	inactive	inactive	Non-toxic	Non-toxic	inactive	inactive	inactive	inactive	inactive	inactive	≥ 250	inactive	135	inactive	inactive	inactive	CC50 (L1210): 124 µM; Activity (Human alphaherpesvirus 2): inactive; Activity (HEL [12]): Non-toxic; Activity [13]: inactive; Activity (Human betaherpesvirus 5 [14]): inactive; Activity (HeLa [15]): Non-toxic; Activity (Human alphaherpesvirus 1 [16]): inactive; Activity (Coxsackievirus B4 [17]): inactive; Activity [18]: inactive; Activity [19]: inactive
CCOP(=O)(OCC)[C@@H]1C[C@@H](n2cc(-c3ccccc3)nn2)ON1C (racemic)	inactive	inactive	Non-toxic	40	inactive	inactive	Non-toxic	Non-toxic	inactive	inactive	inactive	inactive	inactive	inactive	> 250	inactive	> 250	inactive	inactive	inactive	CC50 (L1210): > 250 µM; Activity (Human alphaherpesvirus 2): inactive; Activity (HEL [12]): Non-toxic; Activity [13]: inactive; Activity (Human betaherpesvirus 5 [14]): inactive; Activity (HeLa [15]): Non-toxic; Activity (Human alphaherpesvirus 1 [16]): inactive; Activity (Coxsackievirus B4 [17]): inactive; Activity [18]: inactive; Activity [19]: inactive

From ChEMBL document CHEMBL1926651, “Design, synthesis, antiviral and cytostatic evaluation of novel isoxazolidine nucleotide analogues with a 1,2,3-triazole linker” (Eur J Med Chem, 2012)
